Tests used:
Format in all cases: functional
[1] = Inhibitory concentration required for in vitro cytotoxic activity against human U2-OS osteosarcoma cell line
Outline: (§1)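 MTT growth inhibition; U2-OS or cisplatin-resistant U2-OS/Pt monolayers in DMEM with 10% fetal calf serum, penicillin/streptomycin; (3-5) × 10³ cells/well, attached overnight; five dilutions (from 1 mg/mL stocks in water or dimethylformamide) added in quadruplicate; 72 h exposure; MTT ~120 min, DMSO dissolution, OD 590 nm; IC50 versus control read graphically.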

[2] = Inhibitory concentration required for in vitro cytotoxic activity against human U2-OS osteosarcoma cell line (cisplatin Resistant); outline: as §1
Homo sapiens = organism: Homo sapiens; assay: Relative ratio of IC50 values in both cell lines (U2-OS/Pt)/U2-OS)
Outline: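 Ratio of IC50 in U2-OS/Pt over U2-OS, both from the 72 h MTT growth-inhibition assay (quadruplicate wells, five dilutions, OD 590 nm, IC50 derived graphically).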

Sequence: CISPLATIN [listing 1 of 2 here]
- IC50 [1]: 2.9 µM
- IC50 [2]: 7.3 µM

Sequence: CISPLATIN [listing 2 of 2 here]
- RF (Homo sapiens): 2.5

Reference: ChEMBL document CHEMBL1141142, “Application of fluorescence microscopy for investigation of cellular distribution of dinuclear platinum anticancer drugs” (J Med Chem, 2005)
